# ChEMBL document CHEMBL4732161, “Discovery of a novel family of FKBP12 "reshapers" and their use as calcium modulators in skeletal muscle under nitro-oxidative stress” (Eur J Med Chem, 2021)
# Activity calls are given as the source filed them. No cut-off for these calls is given here.
# How the values were obtained:
# [1] = molecular target: T1, RyR1/FKBP12 (Homo sapiens) (UniProt P21817+P62942); assay: Stabilization of FKBP12/RyR1 protein-protein interaction in human 8220 myoblast-derived myotubes assessed as reversal of SIN1-induced intracellular calcium leakage at 150 nM preincubated for 12 hrs followed by SIN1 stimulation and measured after 6 hrs by fura-2 AM dye based fluorescence assay relative to control; conditions: Myotube, time 18.0 hrs
# In short: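 Immortalized human 8220 myoblasts differentiated 9 days into myotubes, pretreated with compounds at 150 nM for 12 h, then stressed with 5 mM SIN1 for 6 h. Loaded with Fura-2AM ([…]) plus 0.02% pluronic acid, 30 min, 37 °C; calcium from 340/380 nm excitation ratio. Six replicates, ≥4 images each; recovery score = (treated − untreated)/(control − untreated) × 100.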
# [2] = molecular target: T1, RyR1/FKBP12 (Homo sapiens); assay: Stabilization of FKBP12/RyR1 protein-protein interaction in human myotubes assessed as reversal of SIN1-induced reduction in FKBP12/RyR1 co-localization by measuring increase in FKBP12/RyR1 co-localization at 150 nM by in situ proximity ligation assay relative to control; format: tissue-based; parameters: scale not given: the % may be the effect or the level left; conditions: Myotube
# In short: (§1)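 Human myotubes 7–9 days into differentiation, treated at 150 nM, then 5 mM SIN1 for 30 min; PFA-fixed, anti-RyR1 mouse mAb overnight, Duolink orange PLA, MyHC-FITC and DAPI counterstain. Co-localization spots quantified as % of untreated control; 11–15 fields from 3–4 cultures, ≥8 myotubes per field; one-way ANOVA with Dunnett's test.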
# [3] = molecular target: T1, RyR1/FKBP12 (Homo sapiens); assay: Stabilization of FKBP12/RyR1 protein-protein interaction in human myotubes assessed as reversal of SIN1-induced reduction in FKBP12/RyR1 co-localization at 150 nM by in situ proximity ligation assay relative to control; parameters: scale not given: the % may be the effect or the level left; conditions: Myotube; in short: as §1
# [4] = molecular target: T1, RyR1/FKBP12 (Homo sapiens); assay: Effect on FKBP12/RyR1 protein-protein interaction in human myotubes by in situ proximity ligation assay; conditions: Myotube; in short: as §1
# [5] = molecular target: T2, Peptidyl-prolyl cis-trans isomerase FKBP1A (Homo sapiens, UniProt P62942); assay: Binding affinity to FKBP12 (unknown origin) expressed in HEK293 cells co-expressing FRB assessed as induction of FKBP12-FRB dimerization at […] measured for 15 mins by nano-glo live cell reagent based luminescence assay
# In short: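 HEK293 cells on poly-D-lysine, transfected with FRB-LgBiT and FKBP-SmBiT vectors (12.5 ng/mL each); assayed 20–24 h later in CO2-independent medium with Nano-Glo Live Cell Reagent at 37 °C. Compound added alone at […]; dimerization luminescence (RLU) followed over time, each addition recorded 15 min.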
# [6] = molecular target: T2, Peptidyl-prolyl cis-trans isomerase FKBP1A; assay: Binding affinity to FKBP12 (unknown origin) expressed in HEK293 cells co-expressing FRB assessed as inhibition of rapamycin-induced FKBP12-FRB dimerization measured after 25 mins by nano-glo live cell reagent based luminescence assay
# T2 sequence (P62942 whole entry): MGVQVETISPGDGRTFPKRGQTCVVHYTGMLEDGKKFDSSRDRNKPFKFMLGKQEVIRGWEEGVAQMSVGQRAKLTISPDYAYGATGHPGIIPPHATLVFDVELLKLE
SMILES,Activity [1],also measured
O=C(O)[C@H](Cc1ccc(O)cc1)n1cc(CSc2cccc(C(F)(F)F)c2)nn1,inactive,
O=C(O)[C@@H](Cc1ccccc1)n1cc(CSc2cccc(C(F)(F)F)c2)nn1,inactive,
COc1ccc2c(c1)CN(C)CCS2,Active,Activity [2]: 84%; Activity [3]: 56%; Activity [4]: inactive
O=C(O)[C@@H](Cc1ccc(O)cc1)n1cc(CSc2cccc(C(F)(F)F)c2)nn1,Active,
COc1cccc(SCc2cn([C@H](CC(C)C)C(=O)O)nn2)c1,Active,
COc1cccc(SCc2cn([C@H](Cc3ccccc3)C(=O)O)nn2)c1,Active,
COc1cccc(SCc2cn(C(C)(C)C(=O)O)nn2)c1,< 90%,
COc1cccc(SCc2cn([C@@H](Cc3ccccc3)C(=O)O)nn2)c1,Active,
CC(C)(C)OC(=O)NCCCC[C@@H](C(=O)O)n1cc(CSc2cccc(Cl)c2)nn1,inactive,

# Second part, led by results:
Activity [1],SMILES,also measured
< 90%,COc1cccc(SCc2cn(CC(=O)O)nn2)c1,Activity [5]: inactive; IC50 [6]: 3.32 µM; Activity [3]: 46%; Activity [4]: inactive
< 90%,O=C(O)Cn1cc(CSc2c(F)c(F)cc(F)c2F)nn1,
< 90%,Cc1ccc(SCCc2cn(CC(=O)O)nn2)cc1,
< 90%,COc1ccc(SCc2cn(CC(=O)O)nn2)cc1,
inactive,O=C(O)Cn1cc(CSc2cccc(Cl)c2)nn1,
< 90%,O=C(O)Cn1cc(CSc2ccccc2)nn1,
Active,CCC[C@H](C(=O)O)n1cc(CSc2cccc(OC)c2)nn1,
